Measured values published in ChEMBL document CHEMBL4304759, “Identifying Novel Anti-Osteoporosis Leads with a Chemotype-Assembly Approach” (J Med Chem, 2019).
pIC50: −log10 of the molar value. Activity calls are given as the source filed them. The rule behind the calls is not given here.

Assays:
[1] = test system: Rattus norvegicus; experiment: Effect on serum RANKL level in ovariectomized Sprague-Dawley rat at 10 mg/kg/day, po for 3 months measured post-last dose; type: organism-based; conditions: in vivo
[2] = test system: Rattus norvegicus; experiment: Anti-osteoporosis activity in ovariectomized Sprague-Dawley rat assessed as femur bone mineral density loss at 10 mg/kg/day, po for 3 months measured post-last dose by dual energy X-ray absorptiometry (RVb = 19%); type: functional
[3] = Toxicity in ovariectomized Sprague-Dawley rat assessed as effect on alkaline phosphatase level at 10 mg/kg/day, po for 3 months measured post-last dose; type: organism-based; conditions: in vivo
[4] = test system: Rattus norvegicus; experiment: Anti-osteoporosis activity in ovariectomized Sprague-Dawley rat assessed as reduction in serum osteocalcin level at 10 mg/kg/day, po for 3 months measured post-last dose; type: functional, organism-based
[5] = Toxicity in ovariectomized Sprague-Dawley rat assessed as effect on blood urea nitrogen level at 10 mg/kg/day, po for 3 months measured post-last dose; type: organism-based; conditions: in vivo
[6] = test system: C3H 10T1/2; experiment: Osteogenic activity in mouse C3H10T1/2 cells assessed as effect on osteogenic medium-induced osteoblast differentiation by measuring calcium deposition at 0.1 to 10 uM after 14 days by alizarin red dye-based assay; type: cell-based; conditions: c3h 10t1/2, 336 h
Outline: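 C3H10T1/2 cells were seeded at 5×10^4 cells/cm² in α-MEM with 10% FBS for 24 h. Osteogenic induction used medium with 5% FBS, 10⁻⁷ M dexamethasone, 50 μM ascorbic acid and 10 mM β-glycerol-phosphate, with or without compound, for 14 days. Cells were fixed in 4.0% formaldehyde and stained with 0.1% Alizarin red (pH 4.4) for 5 min at room temperature.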

[7] = Toxicity in ovariectomized Sprague-Dawley rat assessed as effect on total cholesterol level at 10 mg/kg/day, po for 3 months measured post-last dose; type: organism-based; conditions: in vivo
[8] = Renal toxicity in ovariectomized Sprague-Dawley rat assessed as effect on kidney at 10 mg/kg/day, po for 3 months measured post-last dose; type: organism-based; conditions: in vivo
[9] = test system: Rattus norvegicus; experiment: Anti-osteoporosis activity in ovariectomized Sprague-Dawley rat assessed as reduction in serum PINP level at 10 mg/kg/day, po for 3 months measured post-last dose; type: functional, organism-based
[10] = Toxicity in ovariectomized Sprague-Dawley rat assessed as effect on alanine aminotransferase level at 10 mg/kg/day, po for 3 months measured post-last dose; type: organism-based; conditions: in vivo
[11] = test system: BMDM; experiment: (§1) Anti-osteoporosis activity in C57BL/6 mouse bone marrow macrophages assessed as inhibition of M-CSF/RANKL-induced osteoclast differentiation by measuring reduction in MMP9 gene expression at 0.1 uM supplemented with fresh medium containing compounds every 2 days for 5 by trizol-reagent based RT-PCR analysis; type: functional, cell-based
Outline: (§2)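 BMMs from femur/tibia of six-week-old C57BL/6 mice, seeded at 1×10^5 cells/well in complete α-MEM (10% FBS) with M-CSF 30 ng/mL and GST-rRANKL 100 ng/mL, with or without compound at 0.1 μM for 5 days. RNA extracted with TRIzol, reverse-transcribed, then qPCR with SYBR-type premix: 40 cycles of 95 °C 10 s, 56 °C 10 s, 72 °C 30 s.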

[12] = test system: BMDM; experiment: as §1, with “c-FOS” for “MMP9”; type: functional, cell-based; outline: as §2
[13] = test system: Rattus norvegicus; experiment: Anti-osteoporosis activity in ovariectomized Sprague-Dawley rat assessed as reduction in serum CTX1 level at 10 mg/kg/day, po for 3 months measured post-last dose; type: functional, organism-based
[14] = test system: BMDM; experiment: Anti-osteoporosis activity in C57BL/6 mouse bone marrow macrophages assessed as inhibition of M-CSF/RANKL-induced osteoclast differentiation by measuring reduction in hydroxyapatite resorption at 0.01 to 1 uM measured after 48 hrs by microscopic analysis; type: functional, cell-based
Outline: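 BMMs were driven to mature osteoclasts with GST-rRANKL plus M-CSF (30 ng/mL) on collagen-coated plates. Equal numbers were reseeded onto hydroxyapatite-coated wells with GST-rRANKL/M-CSF, with or without compound, for 48 h. Cells were bleached off, resorbed areas imaged by inverted microscope, and percent surface resorbed quantified.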

[15] = Pulmonary toxicity in ovariectomized Sprague-Dawley rat assessed as effect on lung at 10 mg/kg/day, po for 3 months measured post-last dose; type: organism-based; conditions: in vivo
[16] = test system: C3H 10T1/2; experiment: Cytotoxicity against mouse C3H10T1/2 cells assessed as effect on cell viability at 0.1 to 100 uM measured after 48 to 72 hrs by CCK8 assay; type: cell-based; conditions: c3h 10t1/2, 100 µM
Outline: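 C3H10T1/2 cells in log phase were seeded at 6×10^3 per well and held 24 h. They were then exposed to DMSO vehicle or compound at 0.1–100 μM for 48 h or 72 h. CCK-8 was added for 30 min at 37 °C and absorbance read at 450 nm.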

[17] = test system: BMDM; experiment: as §1, with “TRAcP” for “MMP9”; type: functional, cell-based; outline: as §2
[18] = Toxicity in ovariectomized Sprague-Dawley rat assessed as effect on total triglyceride level at 10 mg/kg/day, po for 3 months measured post-last dose; type: organism-based; conditions: in vivo
[19] = test system: BMDM; experiment: as §1, with “NFATc1” for “MMP9”; type: functional, cell-based; outline: as §2
[20] = Toxicity in ovariectomized Sprague-Dawley rat assessed as effect on thymus at 10 mg/kg/day, po for 3 months measured post-last dose; type: organism-based; conditions: in vivo
[21] = Toxicity in ovariectomized Sprague-Dawley rat assessed as effect on spleen at 10 mg/kg/day, po for 3 months measured post-last dose; type: organism-based; conditions: in vivo
[22] = test system: Rattus norvegicus; experiment: Anti-osteoporosis activity in ovariectomized Sprague-Dawley rat assessed as reduction in femur bone mass loss at 10 mg/kg/day, po for 3 months measured post-last dose by micro-CT analysis; type: functional, organism-based
[23] = Hepatotoxicity in ovariectomized Sprague-Dawley rat assessed as effect on liver at 10 mg/kg/day, po for 3 months measured post-last dose; type: toxicity, organism-based; conditions: in vivo
[24] = Toxicity in ovariectomized Sprague-Dawley rat assessed as effect on uterus at 10 mg/kg/day, po for 3 months measured post-last dose; type: organism-based; conditions: in vivo
[25] = test system: BMDM; experiment: Anti-osteoporosis activity in C57BL/6 mouse bone marrow macrophages assessed as inhibition of M-CSF/RANKL-induced osteoclast differentiation supplemented with fresh medium containing compounds every 2 days for 5 measured post-last dose by TRAP staining based assay; type: functional, cell-based
Outline: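 Mouse (C57BL/6, 6-week) BMMs were plated at 6×10³ cells/well with M-CSF 30 ng/mL overnight, then given complete α-MEM with M-CSF and GST-rRANKL 100 ng/mL plus compound at varied concentrations, refreshed every 2 days. At day 5 cells were fixed in 4% paraformaldehyde and TRAcP-stained; TRAcP+ cells with >3 nuclei were counted.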

[26] = Toxicity in ovariectomized Sprague-Dawley rat assessed as effect on creatinine level at 10 mg/kg/day, po for 3 months measured post-last dose; type: organism-based; conditions: in vivo
[27] = Cardiotoxicity in ovariectomized Sprague-Dawley rat assessed as effect on heart at 10 mg/kg/day, po for 3 months measured post-last dose; type: toxicity, organism-based; conditions: in vivo
[28] = Toxicity in ovariectomized Sprague-Dawley rat assessed as effect on aspartate transaminase level at 10 mg/kg/day, po for 3 months measured post-last dose; type: organism-based; conditions: in vivo

## O=C(Cn1cc(-c2ccncc2)nn1)Nc1nccs1
[1]
  Activity: Non-Toxic
[2]
  Activity: 8%
[3]
  Activity: Non-Toxic
[4]
  Activity: Active
[5]
  Activity: Non-Toxic
[6]
  Activity: Non-Toxic
[7]
  Activity: Non-Toxic
[8]
  Activity: Non-Toxic
[9]
  Activity: Active
[10]
  Activity: Non-Toxic
[11]
  inhibition: Active
[12]
  inhibition: Active
[13]
  Activity: Active
[14]
  inhibition: Active
[15]
  Activity: Non-Toxic
[16]
  Activity: Non-Toxic
[17]
  inhibition: Active
[18]
  Activity: Non-Toxic
[19]
  inhibition: Active
[20]
  Activity: Non-Toxic
[21]
  Activity: Non-Toxic
[22]
  Activity: inactive
[23]
  Activity: Non-Toxic
[24]
  Activity: Non-Toxic
[25]
  inhibition: Dose-dependent effect
[25]; C57BL/6, BMDM, 5 days
  pIC50: 8.70
[26]
  Activity: Non-Toxic
[27]
  Activity: Non-Toxic
[28]
  Activity: Non-Toxic
